Published values of several laboratories.
Target: Adenosine receptor A2a (ADORA2A, Homo sapiens, UniProt P29274)

The inhibition of `CC(C)Cn1cnc2c(N)nc3ccccc3c21` is reported as 89% (ligand displacement; radioligand; 10 µM).
With `O=C(Nc1cccnn1)N1CCN([C@@H]2CCOc3cc(C(F)(F)F)ccc32)CC1` the inhibition was 15% (ligand displacement; 20 µM).
`CC(C)N1CCC[C@H]1CNC(=O)c1cn(C2CCCC2)c(=O)c2c1c1ccccc1n2C` gave an inhibition of 6% (ligand displacement; radioligand; 10 µM).
`COc1ccc(S(=O)(=O)N2CCCCC2)cc1C` gave an inhibition of under 30% (ligand displacement; radioligand; 10 µM).
For `Nc1ncc(-c2nc(N3CCOCC3)nc(N3CCOCC3)n2)c(C(F)F)n1`, the remaining signal was 93.3% (cell-free assay; radioligand; 10 µM).
For `c1ccc(C(NCCNC(c2ccccc2)c2ccccc2)c2ccccc2)cc1`, the inhibition was 12% (cell-free assay; 10 µM).
The inhibition of `COCc1c(-c2cc3cc(C)cc(OC)c3s2)c2c(N)ncnn2c1CN1CCNC(=O)C1` is reported as 7% (ligand displacement; radioligand; 10 µM).
For `OC[C@@]12C[C@@H]1[C@@H](n1cnc3c(NC(C4CCCC4)C4CCCC4)nc(Cl)cc31)[C@H](O)[C@@H]2O`, the inhibition was -12% (ligand displacement; radioligand; 10 µM).
With `CCN(CC)CCCC[C@H](NC(=O)[C@H](CC(C)C)NC(=O)[C@H](C)NC(=O)[C@H](Cc1ccccc1)NC(=O)c1ccc(C(C)(C)C)cc1)C(=O)N[C@@H](CO)C(=O)OC` the remaining binding was 102% (ligand displacement; radioligand; 10 µM).
With `OC[C@@]12C[C@@H]1[C@@H](n1cnc3c(NC(C4CCCC4)C4CCCC4)nc(Cl)nc31)[C@H](O)[C@@H]2O` the inhibition was 24% (ligand displacement; radioligand; 10 µM).
The inhibition of `Clc1ccc2c(C3CCN(CCc4c[nH]c5ccccc45)CC3)c[nH]c2c1` is reported as -12% (ligand displacement; radioligand; 10 µM).
`O=c1ccc2ccccc2o1` gave an inhibition of -4.26% (ligand displacement; radioligand; 10 µM).
For `C[C@H](C(=O)N[C@H]1COc2ccccc2[C@@H]1S(C)(=O)=O)c1ccc(F)cc1`, the inhibition was 1% (cell-free assay; 10 µM).
